Compound activity (PubChem)
Most compounds without a hit are left out; they make up all but 4.7% or so of the library.
697 NFkB inh: inhibitors of the PMA/ionomycin-induced NF-kB reporter in 697 B cells | 697 B-cell NF-kB luciferase reporter, 16 h | inhibition, % at 4 µM | hit rate 0.33% among 330,000; in the data active means inhibition above about 35%
VIM-2 inh: blocks Pseudomonas aeruginosa VIM-2 metallo-beta-lactamase; inhibition, % at 5.6 µM; purified VIM-2, nitrocefin hydrolysis, epi-absorbance fluorescence; hit rate 0.89% among 290,000;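 active means inhibition above the mean of all tested compounds plus 3 SD, cutoff set per screening run, cut at about 7.5% in these data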;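 further: red hydrolysis product quenches plate fluorescence so inhibitors raise well fluorescence; 0% = enzyme with DMSO and 100% = DMSO without enzyme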
aSyn 5UTR inh: MLPCN primary screen, SNCA 5' untranslated region | alpha-synuclein 5'UTR reporter, inhibitor activity | AID 1813 | hit rate 0.82% among 300,000 | inhibition, % (tested at 7.5 µM); in the data active means inhibition above about 60%;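 further: H4 neuroglioblastoma cells stably carrying SNCA 5'UTR luciferase fusion; 0% = DMSO wells and 100% = positive control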
Mdm2 MdmX PPI: inhibitors of human Mdm2/MdmX interaction. O15151+Q00987. SaOS-2 split-luciferase Mdm2/MdmX complementation, luminescence. inhibition, % at 8 µM. hit rate 3% among 330,000. AID 485346;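 active means inhibition of at least 50% at 8 µM in the primary screen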
Target sequence (O15151 whole entry, looked up): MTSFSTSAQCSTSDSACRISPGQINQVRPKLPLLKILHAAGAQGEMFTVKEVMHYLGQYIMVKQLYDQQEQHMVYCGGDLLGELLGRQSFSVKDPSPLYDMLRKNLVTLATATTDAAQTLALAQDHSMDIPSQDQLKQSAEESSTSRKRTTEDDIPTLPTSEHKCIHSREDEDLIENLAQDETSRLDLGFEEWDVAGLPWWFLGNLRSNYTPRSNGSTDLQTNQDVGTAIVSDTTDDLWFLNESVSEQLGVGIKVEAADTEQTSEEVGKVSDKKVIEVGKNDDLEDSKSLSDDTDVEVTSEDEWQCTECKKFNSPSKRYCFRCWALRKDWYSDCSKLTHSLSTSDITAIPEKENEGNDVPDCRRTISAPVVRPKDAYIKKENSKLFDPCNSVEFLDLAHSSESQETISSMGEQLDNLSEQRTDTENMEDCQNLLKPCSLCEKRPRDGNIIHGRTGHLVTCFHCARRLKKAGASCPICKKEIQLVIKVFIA
Target sequence (Q00987 whole entry, looked up): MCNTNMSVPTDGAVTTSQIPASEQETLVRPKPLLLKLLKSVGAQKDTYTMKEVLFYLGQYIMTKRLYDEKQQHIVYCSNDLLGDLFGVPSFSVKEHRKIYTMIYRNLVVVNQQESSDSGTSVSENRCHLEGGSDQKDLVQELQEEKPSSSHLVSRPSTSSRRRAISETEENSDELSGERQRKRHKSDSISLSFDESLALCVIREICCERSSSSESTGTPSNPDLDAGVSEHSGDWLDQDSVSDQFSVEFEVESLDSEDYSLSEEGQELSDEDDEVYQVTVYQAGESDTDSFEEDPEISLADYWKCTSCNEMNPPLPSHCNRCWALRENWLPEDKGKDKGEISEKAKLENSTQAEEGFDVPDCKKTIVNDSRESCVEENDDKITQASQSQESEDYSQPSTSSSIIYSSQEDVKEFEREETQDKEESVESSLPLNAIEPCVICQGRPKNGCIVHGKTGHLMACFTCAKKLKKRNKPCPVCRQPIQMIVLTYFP
Jurkat NFkB inh: inhibitors of the PMA/ionomycin-induced NF-kB reporter in Jurkat cells | inhibition, % at 4 µM | hit rate 0.53% among 330,000 | PMA/ionomycin-induced NF-kB luciferase reporter, luminescence; in the data active means inhibition above about 50%
IMP-1 inhibitor: inhibitors of Pseudomonas aeruginosa IMP-1 metallo-beta-lactamase | purified IMP-1, nitrocefin hydrolysis, epi-absorbance fluorescence | hit rate 0.45% among 290,000 | inhibition, % at 5.6 µM | AID 1556;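 active means inhibition above the mean plus 3 SD of all compounds in the same screening run, cut at about 4.5% in these data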;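 further: 0% = IMP-1 with DMSO and 100% = DMSO wells lacking enzyme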
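System: purified IMP-1; amount: IMP-1 0.2 nM before substrate addition; compound: single dose, 5.6 µM; times: 25 °C, 15 min preincubation, 25 min reaction; signal: Epi-absorbance via hydrolysed-nitrocefin quenching of white-plate fluorescence, 480/530 nm, EDTA stop; benchmarks: DMSO with and without IMP-1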
Mdm2 MdmX conf: human Mdm2/MdmX binding inhibition, confirmed | hit rate 55% among 10,000 | luminescent assay | inhibition, % at 8 µM | shares compounds with Mdm2 MdmX PPI | AID 489028; in the data active means inhibition above about 40%
Full FLuc ctr: counter-screen for Mdm2/MdmX inhibitors: full-length luciferase | shares compounds with Mdm2 MdmX PPI | SaOS-2 full-length luciferase counterscreen, luminescence | inhibition, % at 8 µM | hit rate 77% among 6,200 | AID 504607;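 active means mean inhibition at 8 µM reaching about 37%, which flags the compound as non-specific, limit read from the data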;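 further: p53-null SaOS-2 cells with luciferase driven by a doxycycline-inducible promoter; compound on cells about two nights before reading with doxycycline added after day one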
* hit, by the source's call; x = no result given.

SMILES	697 NFkB inh	VIM-2 inh	aSyn 5UTR inh	Mdm2 MdmX PPI	Jurkat NFkB inh	IMP-1 inhibitor	Mdm2 MdmX conf	Full FLuc ctr
COc1cccc(-c2nc(CS(=O)(=O)CC(=O)Nc3cc(OC)ccc3OC)c(C)o2)c1	-3.9	-1.3	20.0	-15.3	15.0	-0.2	x	x
CC(C)CCn1c(=O)c2ccccc2n2c(CCC(=O)NC3CCN(Cc4ccccc4)CC3)nnc12	-12.5	3.9	23.0	76.6*	12.9	-3.5	57.8*	49.0*
CC(C)(C)C(=O)NC(=S)NNC(=O)c1ccc(-c2ccccc2)cc1	-161.1	-2.9	66.9*	57.3*	-19.4	-1.8	45.6*	28.9
O=C(Cn1nc(-c2ccccc2)ccc1=O)Nc1ccc(-n2cnnn2)cc1	13.3	3.3	22.4	31.5	18.1	1.4	x	x
CC(C)[C@H](NC(=O)[C@@H]1Cc2ccccc2CN1C(=O)OC(C)(C)C)C(=O)NCC1CCCO1 (some centres not stated)	13.8	-3.0	-1.7	-1.1	-11.2	-5.1	x	x
Cc1ccc(N2CN=c3s/c(=C\c4cccnc4)c(=O)n3C2)cc1	-18.3	0.3	-53.7	65.6*	-2.7	-3.3	23.8	x
O=C(Oc1c(CN2CCOCC2)cc(Cl)c2cccnc12)c1ccccc1	-11.8	2.3	44.8	47.4	22.8	-2.1	x	x
CC(=O)Nc1ccc(NS(=O)(=O)c2ccc(-c3cnc(C4CC4)o3)cc2)cc1	-3.8	-0.4	-8.6	42.7	9.7	0.1	x	x
CC(=O)NC(=S)Nc1ccc(NC(=S)NC(=O)/C=C/c2ccco2)cc1	-1.5	-3.4	-1.2	73.5*	35.9	-2.2	64.8*	35.0
CC(OC(=O)Cn1cnc2c1c(=O)n(C)c(=O)n2C)C(=O)NC1CCCCC1C (configuration not stated)	7.9	x	0.1	4.0	5.6	x	x	x
COc1cc(/C=N/NC(=O)C(=O)/C=C2\NC3(CCCC3)Cc3ccccc32)ccc1O	-26.1	-2.8	13.8	5.7	-13.7	-2.1	x	x
O=C(N/N=C/c1cn(-c2cccs2)nc1-c1ccccc1)c1ccccc1O	-28.9	-4.6	-33.3	62.5*	-26.6	-3.1	15.3	x
O=c1[nH]cnc2c1sc1nc(C(F)F)cc(-c3ccccc3)c12	14.3	x	x	52.9*	0.7	x	7.5	x
Cc1cc2c(c(/C=C/C(=O)c3ccccc3)c1)OC1(C=C2)Oc2ccccc2C(=O)N1C (configuration not stated)	-38.4	-1.8	9.9	91.2*	0.1	-3.5	83.5*	47.6*
CN(C)CCNC(=O)c1ccc(COc2ccc(Cl)cc2Cl)cc1	-12.6	-1.7	-50.4	62.4*	-25.1	-4.0	17.6	x
CCOc1ccc(C(=O)NC(=S)N(Cc2ccccc2)Cc2ccccc2)cc1	x	-1.9	22.9	x	x	-2.8	x	x
CN1CCN(c2ccccc2NC(=S)NC(=O)c2cc3ccccc3o2)CC1	-1.5	3.0	26.5	91.7*	15.2	-0.7	17.6	x
COc1cc(OC)cc(-c2nnc(SCC(=O)N3c4ccccc4Sc4ccccc43)o2)c1	-13.4	-1.1	1.7	54.0*	4.1	-3.1	12.2	x
Cc1cc(C(=O)N/N=C/c2cc(Br)ccc2OC(=O)c2ccccc2)n[nH]1	4.2	1.0	x	51.2*	11.8	-2.3	39.4	18.9
CCC1CCCCN1S(=O)(=O)c1ccc(C(=O)N(CCCN(C)C)c2nc3cc4c(cc3s2)OCO4)cc1 (configuration not stated)	-46.7	2.8	5.7	63.0*	-0.7	0.4	43.0*	58.5*
COc1cccc(NC(=O)CN(C)CC(=O)Nc2ccc(C)c([N+](=O)[O-])c2)c1	7.1	-5.7	2.7	61.2*	-11.3	-4.9	46.4*	41.7*
Cc1cccc(NC(=O)c2nc[nH]c2C(=O)NCCCNC(=O)c2[nH]cnc2C(=O)Nc2cccc(C)c2)c1	21.4	x	x	72.9*	-21.4	x	62.9*	43.0*
COc1cc(/C=C2\SC(=Nc3ccc(O)cc3)NC2=O)cc(OC)c1O	2.7	5.1	-5.8	55.9*	3.5	-4.9	41.2*	81.1*
CCCn1c(C(C)Nc2nc(-c3ccc(C)cc3)cs2)nc2ccccc21 (configuration not stated)	-5.1	-2.5	1.5	15.5	12.3	-2.2	x	x
COC(=O)/C=C1/S/C(=N/N=C/c2ccc(N(C)C)cc2)NC1=O	21.8	1.1	0.9	-12.1	6.4	-1.0	x	x
COc1cccc(CNC(=O)COC(=O)CCS(=O)(=O)c2ccc(C)cc2)c1	12.8	x	x	4.9	21.7	x	x	x
CCC1(c2ccccc2)ON(c2c(Br)cccc2Br)C1=O (configuration not stated)	4.9	x	x	92.9*	-5.2	x	91.5*	46.6*
